The values below come from ChEMBL document CHEMBL3600309, “Structure activity relationship study of burkholdine analogues toward simple antifungal agents” (2015).

Structures are written as SMILES. Converted amounts (≈) assume the structure as drawn. The source made the active and inactive calls. No cut-off for these calls is given here.

What all share (format): functional
Experiment [1] is described as follows: Antifungal activity against Candida viswanathii NBRC10321 at 400 ug/ml after 24 hrs by twofold serial dilution method. An outline of the steps: (§1)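 Compounds were first screened at a single concentration of 400 against each fungus. MIC values were then determined only for selected compounds.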
The test system of experiment [2] is Saccharomyces cerevisiae. Put plainly: Antifungal activity against Saccharomyces cerevisiae X2180-1A after 24 hrs by twofold serial dilution method. Put shortly:
as §1

Experiment [3] deals with Aspergillus oryzae. The experiment in a line: Antifungal activity against Aspergillus oryzae 1-Murasaki-1 after 24 hrs by twofold serial dilution method. The settings on record: 1-Murasaki-1, 24 h. Put shortly: as §1

For the molecule `CCCCCCCCCCCCNC(=O)[C@H]1CC(=O)N[C@H](CO)C(=O)N[C@H](Cc2ccc(O)cc2)C(=O)N[C@H](CC(N)=O)C(=O)NCC(=O)N[C@@H](CC(N)=O)C(=O)N[C@H](CO)C(=O)N[C@@H](CC(N)=O)C(=O)N1`, in experiment [1], the outcome was inactive.

With `CCCCCCCCCCCCNC(=O)[C@H]1CC(=O)N[C@H](CO)C(=O)N[C@H](Cc2ccc(O)cc2)C(=O)N[C@H](CC(N)=O)C(=O)NCC(=O)N[C@H](CC(N)=O)C(=O)N[C@H](CO)C(=O)N[C@@H](CC(N)=O)C(=O)N1`, the MIC in experiment [2] amounted to 100 µg/mL (≈ 98.1 µM); in experiment [3], 200 µg/mL (≈ 196 µM). Besides, the outcome in experiment [1] was inactive.

For the molecule `CCCCCCCCCCCCNC(=O)[C@H]1CC(=O)N[C@H](CO)C(=O)N[C@H](Cc2ccc(O)cc2)C(=O)N[C@H](CC(N)=O)C(=O)NCC(=O)N[C@@H](CC(N)=O)C(=O)N[C@H](CO)C(=O)N[C@H](CC(N)=O)C(=O)N1`, the MIC in experiment [2] is 400 µg/mL (≈ 392 µM); in experiment [3], 200 µg/mL (≈ 196 µM). Also, the outcome in experiment [1] was inactive.

As to `CCCCCCCCCCCCNC(=O)[C@@H]1CC(=O)N[C@H](CO)C(=O)N[C@H](Cc2ccc(O)cc2)C(=O)N[C@H](CC(N)=O)C(=O)NCC(=O)N[C@H](CC(N)=O)C(=O)N[C@H](CO)C(=O)N[C@H](CC(N)=O)C(=O)N1`, the MIC is over 400 µg/mL in experiment [2] and 200 µg/mL (≈ 196 µM) in experiment [3]. For the same molecule, the result in experiment [1] was inactive.

Consider `CCCCCCCCNC(=O)[C@H]1CC(=O)N[C@H](CO)C(=O)N[C@H](Cc2ccc(O)cc2)C(=O)N[C@H](CC(N)=O)C(=O)NCC(=O)N[C@@H](CC(N)=O)C(=O)N[C@@H](CO)C(=O)N[C@@H](CC(N)=O)C(=O)N1`, for which the outcome in experiment [1] was inactive.

For `CCCCCCCCCCCCNC(=O)[C@H](CC(=O)N[C@H](CO)C(=O)O)NC(=O)[C@H](CC(N)=O)NC(=O)[C@H](CO)NC(=O)[C@H](CC(N)=O)NC(=O)CNC(=O)[C@@H](CC(N)=O)NC(=O)[C@H](N)Cc1ccc(O)cc1`, the result in experiment [1] was inactive.

Regarding `C[C@@H]1[C@H](O)[C@@H](C)/C=C/C=C/C=C/C=C/C=C/C=C/C=C/[C@H](O[C@@H]2O[C@H](C)[C@@H](O)[C@H](N)[C@@H]2O)C[C@@H]2O[C@](O)(C[C@@H](O)C[C@@H](O)[C@H](O)CC[C@@H](O)C[C@@H](O)CC(=O)O[C@H]1C)C[C@H](O)[C@H]2C(=O)O` [AMPHOTERICIN B], the lowest concentration to inhibit growth in experiment [2] (MIC) was 1 µg/mL (≈ 1.08 µM).

As for `CCCCCCCCCCCCCCCCNC(=O)[C@H]1CC(=O)N[C@H](CO)C(=O)N[C@H](Cc2ccc(O)cc2)C(=O)N[C@H](CC(N)=O)C(=O)NCC(=O)N[C@@H](CC(N)=O)C(=O)N[C@@H](CO)C(=O)N[C@@H](CC(N)=O)C(=O)N1`, the outcome in experiment [1] was inactive.

With `CCCCCCCCCCCCNC(=O)[C@@H]1CC(=O)N[C@H](CO)C(=O)N[C@H](Cc2ccc(O)cc2)C(=O)N[C@H](CC(N)=O)C(=O)NCC(=O)N[C@@H](CC(N)=O)C(=O)N[C@@H](CO)C(=O)N[C@H](CC(N)=O)C(=O)N1`, in experiment [1], the outcome was inactive.

Take `CCCCCCCCCCCCNC(=O)[C@H](CC(=O)N[C@H](CO)C(=O)N[C@H](Cc1ccc(O)cc1)C(=O)O)NC(=O)[C@H](CC(N)=O)NC(=O)[C@H](CO)NC(=O)[C@H](CC(N)=O)NC(=O)CNC(=O)[C@H](N)CC(N)=O`: in experiment [1], the result was inactive.

Turning to `CCCCCCCCCCCCNC(=O)[C@@H]1CC(=O)N[C@H](CO)C(=O)N[C@H](Cc2ccc(O)cc2)C(=O)N[C@H](CC(N)=O)C(=O)NCC(=O)N[C@@H](CC(N)=O)C(=O)N[C@H](CO)C(=O)N[C@@H](CC(N)=O)C(=O)N1`, in experiment [1], the outcome was inactive.

In the case of `CCCCCCCCCCCCCCCCNC(=O)[C@@H]1CC(=O)N[C@H](CO)C(=O)N[C@H](Cc2ccc(O)cc2)C(=O)N[C@H](CC(N)=O)C(=O)NCC(=O)N[C@@H](CC(N)=O)C(=O)N[C@@H](CO)C(=O)N[C@@H](CC(N)=O)C(=O)N1`, in experiment [1], the outcome was inactive.

For the molecule `CCCCCCCCCCCCNC(=O)[C@H]1CC(=O)N[C@H](CO)C(=O)N[C@H](Cc2ccc(O)cc2)C(=O)N[C@H](CC(N)=O)C(=O)NCC(=O)N[C@H](CC(N)=O)C(=O)N[C@@H](CO)C(=O)N[C@H](CC(N)=O)C(=O)N1`, the values for the MIC in experiment [2] and in experiment [3] were 400 µg/mL (≈ 392 µM) and 200 µg/mL (≈ 196 µM), respectively. Further, the outcome in experiment [1] was inactive.

Consider `CCCCCCCCCCCCNC(=O)[C@H](CC(=O)N[C@H](CO)C(=O)N[C@H](Cc1ccc(O)cc1)C(=O)N[C@H](CC(N)=O)C(=O)O)NC(=O)[C@H](CC(N)=O)NC(=O)[C@H](CO)NC(=O)[C@H](CC(N)=O)NC(=O)CN`, for which the result in experiment [1] was inactive.

As for `CCCCCCCCCCCCNC(=O)[C@H]1CC(=O)N[C@H](CO)C(=O)N[C@H](Cc2ccc(O)cc2)C(=O)N[C@H](CC(N)=O)C(=O)NCC(=O)N[C@H](CC(N)=O)C(=O)N[C@@H](CO)C(=O)N[C@@H](CC(N)=O)C(=O)N1`, in experiment [1], the result was inactive.

On to `CCCCCCCCCCCCNC(=O)[C@H](CC(=O)N[C@H](CO)C(=O)N[C@H](Cc1ccc(O)cc1)C(=O)N[C@H](CC(N)=O)C(=O)NCC(=O)N[C@@H](CC(N)=O)C(=O)N[C@@H](CO)C(=O)O)NC(=O)[C@@H](N)CC(N)=O`, for which, in experiment [1], the outcome was inactive.

With `CCCCCCCCCCCCNC(=O)[C@@H]1CC(=O)N[C@H](CO)C(=O)N[C@H](Cc2ccc(O)cc2)C(=O)N[C@H](CC(N)=O)C(=O)NCC(=O)N[C@H](CC(N)=O)C(=O)N[C@H](CO)C(=O)N[C@@H](CC(N)=O)C(=O)N1`, in experiment [1], the outcome was inactive.

Regarding `CCCCCCCCNC(=O)[C@@H]1CC(=O)N[C@H](CO)C(=O)N[C@H](Cc2ccc(O)cc2)C(=O)N[C@H](CC(N)=O)C(=O)NCC(=O)N[C@@H](CC(N)=O)C(=O)N[C@@H](CO)C(=O)N[C@@H](CC(N)=O)C(=O)N1`, in experiment [1], the result was inactive.

`CCCCCCCCCCCCNC(=O)[C@H]1CC(=O)N[C@H](CO)C(=O)N[C@H](Cc2ccc(O)cc2)C(=O)N[C@H](CC(N)=O)C(=O)NCC(=O)N[C@@H](CC(N)=O)C(=O)N[C@@H](CO)C(=O)N[C@@H](CC(N)=O)C(=O)N1`: the MIC in experiment [2] and in experiment [3] was 50 µg/mL (≈ 49.1 µM) throughout. Moreover, the result in experiment [1] was inactive.

As to `CCCCCCCCCCCCNC(=O)[C@@H]1CC(=O)N[C@H](CO)C(=O)N[C@H](Cc2ccc(O)cc2)C(=O)N[C@H](CC(N)=O)C(=O)NCC(=O)N[C@H](CC(N)=O)C(=O)N[C@@H](CO)C(=O)N[C@H](CC(N)=O)C(=O)N1`, in experiment [1], the result was inactive.

On to `CCCCCCCCCCCCNC(=O)[C@H](CC(=O)N[C@H](CO)C(=O)N[C@H](Cc1ccc(O)cc1)C(=O)N[C@H](CC(N)=O)C(=O)NCC(=O)O)NC(=O)[C@H](CC(N)=O)NC(=O)[C@H](CO)NC(=O)[C@@H](N)CC(N)=O`, for which the result in experiment [1] was inactive.

Consider `CCCCCCCCCCCCNC(=O)[C@H]1CC(=O)N[C@H](CO)C(=O)N[C@H](Cc2ccc(O)cc2)C(=O)N[C@H](CC(N)=O)C(=O)NCC(=O)N[C@H](CC(N)=O)C(=O)N[C@H](CO)C(=O)N[C@H](CC(N)=O)C(=O)N1`, for which the minimum inhibitory concentration (MIC) worked out at 100 µg/mL (≈ 98.1 µM) in experiment [2] and 200 µg/mL (≈ 196 µM) in experiment [3]. Besides, the result in experiment [1] was inactive.

`CCCCCCCCCCCCNC(=O)[C@H]1CC(=O)N[C@H](CO)C(=O)N[C@H](Cc2ccc(O)cc2)C(=O)N[C@H](CC(N)=O)C(=O)NCC(=O)N[C@@H](CC(N)=O)C(=O)N[C@@H](CO)C(=O)N[C@H](CC(N)=O)C(=O)N1`: the MIC in experiment [2] is over 400 µg/mL; in experiment [3], 200 µg/mL (≈ 196 µM). In addition, the result in experiment [1] was inactive.

As to `CCCCCCCCCCCCNC(=O)[C@@H]1CC(=O)N[C@H](CO)C(=O)N[C@H](Cc2ccc(O)cc2)C(=O)N[C@H](CC(N)=O)C(=O)NCC(=O)N[C@@H](CC(N)=O)C(=O)N[C@H](CO)C(=O)N[C@H](CC(N)=O)C(=O)N1`, the result in experiment [1] was inactive.

With `CCCCCCCCCCCCNC(=O)[C@@H]1CC(=O)N[C@H](CO)C(=O)N[C@H](Cc2ccc(O)cc2)C(=O)N[C@H](CC(N)=O)C(=O)NCC(=O)N[C@@H](CC(N)=O)C(=O)N[C@@H](CO)C(=O)N[C@@H](CC(N)=O)C(=O)N1`, the values for the MIC in experiment [2] and in experiment [3] were 25 µg/mL (≈ 24.5 µM) and 50 µg/mL (≈ 49.1 µM), respectively. Also, in experiment [1], the result was inactive.

For `CCCCCCCCCCCCNC(=O)[C@@H]1CC(=O)N[C@H](CO)C(=O)N[C@H](Cc2ccc(O)cc2)C(=O)N[C@H](CC(N)=O)C(=O)NCC(=O)N[C@H](CC(N)=O)C(=O)N[C@@H](CO)C(=O)N[C@@H](CC(N)=O)C(=O)N1`, the result in experiment [1] was inactive.

In the case of `CCCCCCCCCCCCNC(=O)[C@H](CC(=O)N[C@H](CO)C(=O)N[C@H](Cc1ccc(O)cc1)C(=O)N[C@H](CC(N)=O)C(=O)NCC(=O)N[C@@H](CC(N)=O)C(=O)O)NC(=O)[C@H](CC(N)=O)NC(=O)[C@@H](N)CO`, in experiment [1], the outcome was inactive.

What is called MIC is the least concentration at which growth counts as inhibited.
